# MEKK2wt PB1 HTS = modulators of MEK5 binding to wildtype MEKK2, primary screen, biochemical, multiplex bead flow cytometry, Alexa488-MEK5; Mitogen-activated protein kinase kinase kinase 2 (Homo sapiens), Q9Y2U5; Alexa488-MEK5 binding to MEKK2 WT; actives lie on both sides; binding response (% of control), % at 10 µM; actives 1.1% (n = 290,000); in the data active = binding response below about 67% or above about 130%
# Apaf-1 inh = inhibitors of human Apaf-1 apoptosome, primary screen, biochemical, DEVD-Rh110 fluorescence, uHTS; Apoptotic protease-activating factor 1 (Homo sapiens), O14727; reconstituted apoptosome caspase-3 activity; actives 0.71% (n = 330,000); inhibition, % at 20 µM; active = inhibition of at least 40% at 20 µM;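 note: plate controls were DMSO wells for no effect and DEVD-CHO caspase inhibitor wells for full effect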
#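 Assay system – apoptosome proteins · Medium – Hepes buffer, pH 7.5 · Also added – cytochrome c with DEVD-Rh110 · Timing – 30 min compound preincubation, 50 min activation, room temperature · Detection – Rh110 fluorescence, excitation 480 nm, emission 540 nm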
# MEKK3 PB1 HTS = modulators of MEKK3-MEK5 PB1 binding, primary screen, biochemical, wildtype MEKK3, multiplex bead flow cytometry, Alexa488-MEK5; Mitogen-activated protein kinase kinase kinase 3 (Homo sapiens), Q99759; bead-based flow cytometry, Alexa488-MEK5 binding to MEKK3; actives lie on both sides; 0 = blocked by unlabeled MEK5, 100 = vehicle; binding response (% of control), % at 10 µM; actives 1.4% (n = 290,000);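 active = binding response more than 3 SD above or below the average of its plate-row segment, actives on both sides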;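 note: Alexa488 bead fluorescence after subtracting the streptavidin-only scavenger bead signal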
# Target sequence (Q99759 whole entry, looked up): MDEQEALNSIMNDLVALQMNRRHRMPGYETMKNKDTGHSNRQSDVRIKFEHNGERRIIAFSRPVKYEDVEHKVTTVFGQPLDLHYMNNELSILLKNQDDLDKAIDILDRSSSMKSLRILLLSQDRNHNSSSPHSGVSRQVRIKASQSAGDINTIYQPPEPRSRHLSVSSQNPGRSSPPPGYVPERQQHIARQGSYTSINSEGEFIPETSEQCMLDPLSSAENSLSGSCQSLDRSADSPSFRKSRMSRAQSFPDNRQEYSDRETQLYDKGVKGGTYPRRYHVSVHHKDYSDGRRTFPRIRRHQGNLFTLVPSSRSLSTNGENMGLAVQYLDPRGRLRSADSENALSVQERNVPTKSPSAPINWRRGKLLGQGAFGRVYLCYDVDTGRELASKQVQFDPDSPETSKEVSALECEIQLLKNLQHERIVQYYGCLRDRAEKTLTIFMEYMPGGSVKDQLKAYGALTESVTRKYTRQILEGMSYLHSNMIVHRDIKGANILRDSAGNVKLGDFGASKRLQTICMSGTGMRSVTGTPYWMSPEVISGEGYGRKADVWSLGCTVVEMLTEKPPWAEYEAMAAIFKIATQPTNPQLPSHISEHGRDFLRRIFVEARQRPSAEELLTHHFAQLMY
# MEKK2 mut-MEK5 = MEK5 binding signal on mutant MEKK2 PB1, primary screen, biochemical, multiplex bead flow cytometry, Alexa488-MEK5. Alexa488-MEK5 binding to MEKK2 mutant. percent response, % at 10 µM. actives 0.35% (n = 290,000); in the data active = percent response above about 24%, passing the limit was not always enough
# UBC13 inh = UBC13 polyubiquitin chain formation inhibitors, primary screen, biochemical, TR-FRET, uHTS. inhibition, % at 20 µM. actives 0.47% (n = 330,000). Ubiquitin-conjugating enzyme E2 N (Homo sapiens), P61088. AID 485273, 2010; in the data active = inhibition above about 45%, passing the limit was not always enough
# DSG3 Ab inh = inhibitors of pemphigus antibody binding to DSG3, primary screen, biochemical, bead-based, flow cytometry, scFv-GFP. Desmoglein-3 (Homo sapiens), P32926. DSG3-coupled beads, scFv-anti-DSG3-GFP binding; hits give low values. binding (percent of control), % at 10 µM. actives 0.48% (n = 310,000). AID 588358, 2011;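 active = binding more than 3 SD below its plate's average and above zero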;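 note: hits lower antibody fragment binding to DSG3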
# MEKK2wt confirm = modulators of MEK5 binding to wildtype MEKK2, confirmation, biochemical, single concentration, multiplex bead flow cytometry; shares compounds with MEKK3 PB1 HTS; Alexa488-MEK5 binding to MEKK2 WT; actives lie on both sides; binding response (% of control), % at 10 µM; actives 2.4% (n = 5,900); AID 1892, 2009; in the data active = binding response below about 16% or above about 210%; inactive = in between
# MEKK2mut confirm = mutant MEKK2 PB1-MEK5 binding signal retest – biochemical, single concentration, multiplex bead flow cytometry, confirmation. shares compounds with MEKK3 PB1 HTS. Alexa488-MEK5 binding to MEKK2 mutant. percent response, % at 10 µM. actives 2% (n = 5,900). AID 1893, 2009; in the data active = percent response mostly above about 71%, no sharp cut-off; inactive = mostly below about 38%;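 note: higher means compound restores mutant binding toward wildtype level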
# MEKK3 confirm = MEKK3 wild-type PB1 binding to MEK5, inhibitors, confirmation, biochemical, bead multiplex flow cytometry, single concentration, wildtype; shares compounds with MEKK3 PB1 HTS; Alexa488-MEK5 binding to MEKK3; hits give low values; binding response (% of control), % at 10 µM; actives 1.8% (n = 5,900); AID 1894, 2009;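 active = binding response below 72% of control, or above a set upper limit, though filed actives all read lower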;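 note: 100% = DMSO only wells and 0% = binding blocked by excess unlabeled MEK5; lower values mean stronger disruption of MEK5 binding to MEKK3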
# Active calls of the source: *; i = inactive; x = no result shown; + = active, no number; [ ] = remark or other dose. Most compounds without a hit are left out; they make up all but 3.2% or so of the library.
SMILES,MEKK2wt PB1 HTS,Apaf-1 inh,MEKK3 PB1 HTS,MEKK2 mut-MEK5,UBC13 inh,DSG3 Ab inh,MEKK2wt confirm,MEKK2mut confirm,MEKK3 confirm
CCN1CCN(CCc2nc3cc(NC(=O)COc4ccc(Cl)cc4)ccc3n2C)CC1,100,8,95,-6,10,95,x,x,x
CSCCNC(=O)Nc1c(-c2c(Cl)cccc2Cl)noc1C,86,-15,67*[inhibitor],-26,6,x,102,4,102
Cc1[nH]c(C)c(C(=O)/C=C/c2ccc([N+](=O)[O-])cc2)c1C,106,0,104,4,-24,99,x,x,x
COc1cccc2cc(C(=O)NC3CC4CCC3C4)oc12 (stereo unspecified),105,-2,105,3,4,99,x,x,x
CCOc1ccc(S(=O)(=O)N2CCN(C(=O)c3ccncc3)CC2)cc1,102,4,98,1,-5,101,x,x,x
C[C@@H]1CN([C@H](C)CO)C(=O)CCCn2cc(nn2)CO[C@H]1CN(C)S(=O)(=O)c1ccc(-c2ccccc2)cc1,x,x,x,x,x,108,x,x,x
O=C(CS(=O)CC(=O)N(c1ccccc1)C(C(=O)NC1CCCC1)c1cccs1)Nc1ccc(F)cc1 (stereo unspecified),100,6,101,3,0,99,x,x,x
CC12CCC(=O)N1C(C(=O)OCC(=O)Nc1ccc(C(F)(F)F)cc1)CS2 (stereo unspecified),x,2,x,x,1,99,x,x,x
O=C(c1ccccc1F)N1CCN(C(=O)C2CC2)CC1,112,-7,107,7,2,x,x,x,x
C[C@@H]1CN([C@@H](C)CO)C(=O)c2cc(Br)cnc2O[C@H]1CN(C)C(=O)CN1CCOCC1,x,x,x,x,x,101,x,x,x
CC(=O)Nc1c(C(=O)N2CCCCCC2)cnn1-c1ccccc1,86,-5,81*[inhibitor],-11,1,107,105,-5,102
Cc1ccc(Cl)cc1NC(=O)Nc1c(C)n(C)n(-c2ccccc2)c1=O,101,0,105,0,3,102,x,x,x
O=C(NCCCN1CCCC1)c1cc2c(Cl)nc3ccccc3c2s1,142*,4,103,17,4,108,143,21,107
CCOc1ccc(Cl)cc1/C=N/O,99,-11,101,3,12,104,x,x,x
COc1ccccc1C(=O)NCCC(=O)Nc1cccnc1,80,-6,73*[inhibitor],-13,6,100,105,0,102
Cc1ccc(NC(=O)CSc2nnc(-c3cccnc3)s2)cc1,103,0,8.0*[inhibitor],2,4,114,103,-1,105
O=c1c(/C=C(\O)c2ccccc2)nc2ccccc2n1-c1ccccc1,58*[inhibitor],25,81*[inhibitor],-19,-11,156,66,-18,85
CCc1ccc(OCC(=O)Oc2ccc([N+](=O)[O-])cc2)cc1,50*[inhibitor],4,39*[inhibitor],-15,-12,114,110,12,105
CCOc1cccc(OCCOCCOc2ccccc2C(C)=O)c1,111,6,193*,2,1,x,95,4,100
O=C(CN1CCC(C(O)(c2ccccc2)c2ccccc2)CC1)Nc1cc(Cl)ccc1Cl,78,13,72*[inhibitor],-14,-15,101,98,-2,104
COc1ccc(CN2CCN(CC(O)Cn3c4ccccc4c4ccccc43)CC2)cc1 (stereo unspecified),111,17,93,0,24,103,x,x,x
Cc1cc(C)cc(N(C(=O)c2cc3ccccc3oc2=O)C2C=CS(=O)(=O)C2)c1 (stereo unspecified),110,7,141*,0,-8,x,106,2,101
COc1ccc(CNc2ncnc3cc(Cl)ccc23)cc1OC,101,x,101,5,x,99,x,x,x
COc1cc(CNCc2cccs2)ccc1OCc1cccs1,-1.0*[inhibitor],-6,2.0*[inhibitor],-27,16,104,122,12,102
CS(=O)(=O)c1ccc(CNC(=O)C2(C(F)(F)F)CC(CCCO)CCCO2)cc1 (stereo unspecified),93,-5,90,-3,8,x,x,x,x
SMILES,MEKK2wt PB1 HTS,Apaf-1 inh,MEKK3 PB1 HTS,MEKK2 mut-MEK5,UBC13 inh,DSG3 Ab inh,MEKK2wt confirm,MEKK2mut confirm,MEKK3 confirm
O=C(NCc1ccco1)c1cccc2c1C(=O)c1ccc(N3CCC(N4CCCCC4)CC3)cc1S2(=O)=O,x,x,x,x,x,113,x,x,x
CCCC(=O)C1=C(O)C(C(=O)OC)C(C)(C)CC1=NCc1ccccc1 (stereo unspecified),109,10,104,12,4,114,x,x,x
CCOC(=O)/C(C#N)=C/c1ccc(OCC(=O)Nc2ccc(OC)cc2)c(OC)c1,119,7,124*,4,-10,105,100,0,99
O=C(Nc1ccnn1C1CCN(C/C=C/c2ccccc2)CC1)c1cccc(F)c1,140*,4,107,16,5,112,122,11,107
CCN(CC)c1ccc2cc(-c3nc4ccccc4n3C)c(=O)oc2c1,86,x,97,-5,x,96,x,x,x
Cc1ccc(/C=C/C(=O)NCc2ccco2)o1,106,-7,126,0,6,x,x,x,x
COc1ccc(N2CCN(C(=O)CSc3nnc4c(C)cc5ccc(C)c(C)c5n34)CC2)cc1,51,7,36*[inhibitor],-21,-18,106,98,-2,96
CCOC(=O)c1c(C)n(C)c2ccc(OC)c(NC(=O)CN3CCN(C4CCCCC4)CC3)c12,102,-8,99,-5,8,102,x,x,x
CCOc1cccc(C(=O)Nc2ccc3c(c2)OCCO3)c1,38*[inhibitor],8,26*[inhibitor],-21,-6,94,102,2,104
CCCn1c(=O)c2ccccc2n2c(SCc3nc4ccccc4s3)nnc12,-2.0*[inhibitor],11,1.0*[inhibitor],-26,-3,99,103,2,106
Fc1cccc(F)c1[B-](F)(F)F,x,x,x,x,x,104,x,x,x
